# Reference: PMC9305987 (Nature cell biology, 2022)
# Like-named read-outs stand apart in the source and are kept apart here.
# How the values were obtained:
# [1] = target: recombinant human TET2^CD (Homo sapiens, UniProt Q6N021); experiment: Saturation transfer difference; assay type: binding
# Method in brief: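 Spectra were run at 25°C, 700 MHz, cryoprobe, carrier on water. A 3-s saturation used a 50-ms EBurp2 pulse (0.75 ppm bandwidth) centred at 0.8 ppm for difference or −40 ppm for reference spectra.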
# peritoneal leukocytes = experiment: Genomic 5hmC and 5mC in peritoneal leukocytes after i.p. ITA, LC-MS/MS; assay type: in vivo, mouse; settings: 50 mg/kg ITA i.p. prior to LPS 25 mg/kg
# [2] = tested on: bone marrow-derived macrophages (BMDMs); experiment: Global 5hmC quantification by LC-MS/MS in BMDMs; assay type: cell-based, mouse; settings: 0.5 mM OI or increased concentrations of ITA, 8 hours; for Reduction of global 5hmC: Tet2^+/+ BMDMs; for Effect on global 5hmC: Tet2^−/− BMDMs
# [3] = tested on: HEK293T cells overexpressing TET3; experiment: Global 5hmC by dot-blot and LC-MS/MS in TET3-overexpressing cells; assay type: cell-based
# Method in brief: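 For dot-blot, genomic DNA was spotted on nitrocellulose, UV-crosslinked for 20 min, blocked in 5% milk, probed with anti-5hmC overnight at 4°C and HRP secondary, then scanned. Global 5hmC was also measured by LC-MS/MS, mean with S.D. of 3 independent experiments.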
# [4] = tested on: RAW264.7 mouse macrophages; experiment: Intracellular ITA accumulation by LC-MS/MS; assay type: cell-based; settings: RAW264.7, dose-dependent
# mTET2^CD = target: T1, mTET2^CD (Mus musculus, UniProt Q4JK59); assay type: biochemical; settings: for Inhibition of mTET2^CD activity in presence of excess α-KG: fixed concentration of inhibitor, variable α-KG
# T1 sequence (Q4JK59 1042-1912 limits assumed): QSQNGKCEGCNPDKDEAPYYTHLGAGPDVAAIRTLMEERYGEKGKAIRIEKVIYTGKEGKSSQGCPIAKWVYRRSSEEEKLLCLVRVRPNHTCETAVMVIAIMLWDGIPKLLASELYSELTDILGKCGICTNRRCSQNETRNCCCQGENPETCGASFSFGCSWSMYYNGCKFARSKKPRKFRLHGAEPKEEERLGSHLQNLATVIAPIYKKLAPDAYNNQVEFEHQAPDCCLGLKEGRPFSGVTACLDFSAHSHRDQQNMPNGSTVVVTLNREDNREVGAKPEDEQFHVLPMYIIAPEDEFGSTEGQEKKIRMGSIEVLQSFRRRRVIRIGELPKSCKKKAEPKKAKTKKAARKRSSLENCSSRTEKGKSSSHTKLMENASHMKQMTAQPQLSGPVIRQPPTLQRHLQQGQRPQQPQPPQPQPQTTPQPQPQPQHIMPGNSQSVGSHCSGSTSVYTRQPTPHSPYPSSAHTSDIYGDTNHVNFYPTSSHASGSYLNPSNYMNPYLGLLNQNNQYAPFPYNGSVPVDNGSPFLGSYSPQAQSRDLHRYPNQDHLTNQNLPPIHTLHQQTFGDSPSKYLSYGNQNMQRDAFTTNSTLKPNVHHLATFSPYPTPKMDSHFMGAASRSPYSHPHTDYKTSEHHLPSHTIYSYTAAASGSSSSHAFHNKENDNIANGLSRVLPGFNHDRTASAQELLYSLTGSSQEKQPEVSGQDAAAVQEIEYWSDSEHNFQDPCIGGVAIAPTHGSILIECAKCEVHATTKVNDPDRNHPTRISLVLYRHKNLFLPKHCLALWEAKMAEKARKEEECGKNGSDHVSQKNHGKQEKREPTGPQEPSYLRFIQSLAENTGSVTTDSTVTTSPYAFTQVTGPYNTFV
# LPS-induced sepsis = experiment: Mouse model of LPS-induced sepsis; assay type: in vivo; settings: Tet2^−/− mice
# [5] = tested on: TET2^CD mutant, i.e. R1896M or S1898F; experiment: STD NMR binding to TET2^CD mutants; parameters: species or system human
# RAW264.7 cells [6] = experiment: qRT-PCR of LPS-induced genes; assay type: cell-based, mouse
# Method in brief: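 Alternatively, cells got LPS for 2 h, then OI for 2 h, or LPS plus dimethyl-α-KG (0.5, 1, 2 mM). mRNA was measured by qRT-PCR with β-actin as housekeeping control. Nfkbiz data are means with S.D. of 3 independent experiments.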
# [7] = tested on: TET2-overexpressing HEK293T cells; experiment: Global histone methylation markers by western blot; assay type: cell-based
# Tet2^+/+ BMDMs = experiment: 5hmC mapping by hMeDIP-seq in BMDMs; assay type: cell-based, mouse; settings: 0.5 mM OI, 8 hours
# [8] = tested on: HEK293T cells overexpressing mTET2^CD; experiment: Global 5hmC by immunofluorescence in TET2-overexpressing cells; assay type: cell-based; settings: for Effect on 5hmC: HEK293T overexpressing mTET2^CD
# Method in brief: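 TET2-overexpressing HEK293T cells were treated with OI alone or with rising amounts of dimethyl-α-KG. 5hmC immunofluorescence: Triton X-100 permeabilization, 2 N HCl denaturation for 30 min, Tris pH 8.5 neutralization, BSA block, anti-5hmC overnight at 4°C, fluorescent secondary, DAPI counterstain. Two independent experiments.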
# Irg1-KO RAW264.7 cells = experiment: SDH inhibition, succinate and 5hmC in LPS-stimulated Irg1-KO macrophages; assay type: cell-based, mouse; settings: 3-NPA 1 mM, LPS-stimulated Irg1-KO RAW264.7
# RAW264.7 cells [9] = experiment: Genomic 5hmC by IF staining in LPS-treated macrophages; assay type: cell-based, mouse; settings: LPS 12 hours then 1 mM for 12 hours
# Method in brief: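 RAW264.7 cells (DMEM, 10% FBS) were challenged with LPS for 12 h, then given dimethyl-α-KG (1 mM) for 12 h. Cells were permeabilized with 0.3% Triton X-100 for 15 min, DNA denatured with 2 N HCl for 30 min, and neutralized with 100 mM Tris-HCl pH 8.5. Staining used 3% BSA block, anti-5hmC at 4°C overnight, Alexa Fluor 594 secondary for 1 h, and DAPI, then fluorescence microscopy.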
molecule,measurement,setting,value
NC(=O)CC[C@H](N)C(=O)O [glutamine],Binding to recombinant human TET2^CD (STD NMR),[1],not
"C=C(CC(=O)O)C(=O)O [ITA, itaconic acid]",5mC in peritoneal leukocytes,peritoneal leukocytes,unaffected
same,Reduction of 5hmC in peritoneal leukocytes,peritoneal leukocytes; 2 hours post LPS,≤ 36%
same,Reduction of global 5hmC,[2],≤ 95%
same,Effect on global 5hmC,[2],little effect
same,Binding to recombinant human TET2^CD (STD NMR),[1],bound directly
same,ITA-TET2^CD binding in presence of α-KG (STD NMR),[1]; competition with α-KG,blocked by α-KG
same,Effect on global 5hmC,[3],decreased global 5hmC
same,Time to intracellular accumulation of ITA,[4],< 30 s
same,IC50,mTET2^CD,171 µM
same,Inhibition of mTET2^CD activity in presence of excess α-KG,mTET2^CD,overcome dose-dependently by excess α-KG
same,Anti-inflammatory and protective effects,LPS-induced sepsis,not observed
same,Binding to TET2^CD mutants R1896M or S1898F (STD NMR),[5],abolish the binding
same,Suppression of LPS-induced chemokine and cytokine genes upon Tet2 deletion,"RAW264.7 cells [6]; unmodified ITA 3 mM, Tet2-WT vs Tet2-KO",completely abolished by Tet2 deletion
α-ketoglutarate [α-KG],Binding to TET2^CD R1896M mutant (STD NMR),"[5]; R1896M mutation, not S1898F",weakens the binding
O=C(O)CC[C@H](O)C(=O)O [L-2-HG],Inhibition of mTET2^CD activity in presence of excess α-KG,mTET2^CD,overcome dose-dependently by excess α-KG
"C=C(CC(=O)OCCCCCCCC)C(=O)O [OI, octyl-ITA]",Reduction of global 5hmC,[2],≤ 95%
same,Effect on global 5hmC,[2],little effect
same,Effect on global histone methylation,[7],no detectable effect
same,5hmC by hMeDIP-seq,Tet2^+/+ BMDMs,decreased 5hmC at both promoters and intragenic regions
same,Effect on global 5hmC,[3],decreased global 5hmC
same,Time to intracellular accumulation of ITA,[4],< 30 s
same,Effect on 5hmC,[8],dose-dependently reduced 5hmC
same,Nfkbiz mRNA expression,RAW264.7 cells [6]; LPS-stimulated Tet2-KO cells,failed to affect
same,"LPS-induced mRNA expression of Nfkbiz, Il-6, Cxcl9/10/11","RAW264.7 cells [6]; Tet2-WT, LPS 2 hours then OI 2 hours",hindered
O=C(O)/C=C/C(=O)O [fumarate],IC50,"mTET2^CD; read-out: IC50 toward mTET2^CD catalytic activity, 0.1 mM α-KG, 37°C 30 min",> 5000 µM
"O=C(O)CC[N+](=O)[O-] [3-NPA, 3-nitropropionic acid]",Effect on global 5hmC,Irg1-KO RAW264.7 cells,little effect
same,Intracellular accumulation of succinate,Irg1-KO RAW264.7 cells,≤ 1.5 mM
CCCCCCCCOC(=O)[C@@H](O)CCC(=O)O [Octyl-L-2HG],Effect on 5hmC,[8],dose-dependently reduced 5hmC
COC(=O)CCC(=O)C(=O)OC [dimethyl-α-KG],Effect on OI-induced 5hmC reduction,"[8]; increasing amount, together with OI",reversed
same,Effect on 5hmC in LPS-treated cells,RAW264.7 cells [9],restored 5hmC
same,Nfkbiz mRNA,RAW264.7 cells [6]; LPS-stimulated Tet2-WT but not Tet2-KO cells,further increase
